Measured values reported in ChEMBL document CHEMBL3351523 (Bioorg Med Chem, 2014).

system: not listed separately; experiment: Cytotoxicity against mock-infected human MT4 cells after 96 hrs by MTT assay; assay type: cell-based; conditions: not given
Procedure, shortened: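 Exponentially growing MT-4 cells were seeded at 1 × 10^5 cells/mL in RPMI-1640 with 10% FBS and held at 37 °C, 5% CO2 with serial compound dilutions. Viability was read by MTT after 96 h. CC50 from linear regression against untreated controls.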

Compound | CC50 at 96 h [µM]
FC(F)(F)c1ccc2c(c1)nc(CC1=CCCC1)n2C[C@@H]1CCCN2CCCC[C@H]12 | 5
CCOCc1nc2ccccc2[nH]1 | > 100
c1ccc(-n2c(C[C@@H]3CCCN4CCCC[C@H]34)nc3ccccc32)cc1 | 33
CCc1nc2ccccc2[nH]1 | > 100
C[C@@]1(O)[C@H](O)[C@@H](CO)O[C@H]1n1cnc2c(=O)[nH]c(N)nc21 [2'-B-METHYL-GUANOSINE] | > 100

system: not listed separately; experiment: Cytotoxicity against mock-infected african green monkey Vero 76 cells after 48 to 96 hrs by MTT assay; assay type: cell-based; conditions: chlorocebus sabaeus, mock-infected Vero 76 cells

Compound | CC50 [µM]
FC(F)(F)c1ccc2c(c1)nc(CC1=CCCC1)n2C[C@@H]1CCCN2CCCC[C@H]12 | > 100
CCOCc1nc2ccccc2[nH]1 | > 100
c1ccc(-n2c(C[C@@H]3CCCN4CCCC[C@H]34)nc3ccccc32)cc1 | > 100
CCc1nc2ccccc2[nH]1 | > 100
C[C@@]1(O)[C@H](O)[C@@H](CO)O[C@H]1n1cnc2c(=O)[nH]c(N)nc21 [2'-B-METHYL-GUANOSINE] | > 100

system: Human immunodeficiency virus 1; experiment: Antiviral activity against HIV1 infected in human MT4 cells assessed as inhibition of virus-induced cytopathogenicity after 4 days by MTT assay; assay type: functional, organism-based; conditions: Human immunodeficiency virus 1, MT4, 96 h
Procedure, shortened: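 MT-4 cells (1 × 10^4/well in RPMI) were infected acutely with HIV-1 IIIB, 100 CCID50 (m.o.i. 0.01), with serial dilutions from 100 µM, 1:5. After 4 days at 37 °C, protection from virus-induced cytopathogenicity was read by MTT. EC50 came from linear regression against untreated controls.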

Compound | EC50 [µM]
FC(F)(F)c1ccc2c(c1)nc(CC1=CCCC1)n2C[C@@H]1CCCN2CCCC[C@H]12 | > 100
CCOCc1nc2ccccc2[nH]1 | > 100
c1ccc(-n2c(C[C@@H]3CCCN4CCCC[C@H]34)nc3ccccc32)cc1 | > 100
CCc1nc2ccccc2[nH]1 | > 100

system: Coxsackievirus B5; experiment: Antiviral activity against Coxsackievirus B5 infected in african green monkey Vero 76 cells assessed as reduction in plaque number after 3 days by plaque reduction assay; assay type: functional, organism-based; conditions: Enterovirus B, 72 h

Compound | EC50 [µM]
FC(F)(F)c1ccc2c(c1)nc(CC1=CCCC1)n2C[C@@H]1CCCN2CCCC[C@H]12 | > 100
CCOCc1nc2ccccc2[nH]1 | > 100
c1ccc(-n2c(C[C@@H]3CCCN4CCCC[C@H]34)nc3ccccc32)cc1 | 49
CCc1nc2ccccc2[nH]1 | > 100
C[C@@]1(O)[C@H](O)[C@@H](CO)O[C@H]1n1cnc2c(=O)[nH]c(N)nc21 [2'-B-METHYL-GUANOSINE] | 20

system: Vaccinia virus; experiment: Antiviral activity against Vaccinia Virus infected in african green monkey Vero 76 cells assessed as reduction in plaque number after 3 days by plaque reduction assay; assay type: functional, organism-based; conditions: Orthopoxvirus vaccinia, 72 h

Compound | EC50 [µM]
FC(F)(F)c1ccc2c(c1)nc(CC1=CCCC1)n2C[C@@H]1CCCN2CCCC[C@H]12 | > 100
CCOCc1nc2ccccc2[nH]1 | > 100
c1ccc(-n2c(C[C@@H]3CCCN4CCCC[C@H]34)nc3ccccc32)cc1 | > 100
CCc1nc2ccccc2[nH]1 | > 100
C[C@@]1(O)[C@H](O)[C@@H](CO)O[C@H]1n1cnc2c(=O)[nH]c(N)nc21 [2'-B-METHYL-GUANOSINE] | > 100

system: Human alphaherpesvirus 1; experiment: Antiviral activity against HSV1 infected in african green monkey Vero 76 cells assessed as reduction in plaque number after 3 days by plaque reduction assay; assay type: functional, organism-based; conditions: Human alphaherpesvirus 1, Vero, 72 h

Compound | EC50 [µM]
FC(F)(F)c1ccc2c(c1)nc(CC1=CCCC1)n2C[C@@H]1CCCN2CCCC[C@H]12 | 30
CCOCc1nc2ccccc2[nH]1 | > 100
c1ccc(-n2c(C[C@@H]3CCCN4CCCC[C@H]34)nc3ccccc32)cc1 | > 100
CCc1nc2ccccc2[nH]1 | > 100
C[C@@]1(O)[C@H](O)[C@@H](CO)O[C@H]1n1cnc2c(=O)[nH]c(N)nc21 [2'-B-METHYL-GUANOSINE] | > 100

system: Yellow fever virus; experiment: Antiviral activity against Yellow fever virus infected in BHK21 cells assessed as inhibition of virus-induced cytopathogenicity after 3 to 4 days by MTT assay; assay type: functional, organism-based; conditions: BHK-21

Compound | EC50 [µM]
FC(F)(F)c1ccc2c(c1)nc(CC1=CCCC1)n2C[C@@H]1CCCN2CCCC[C@H]12 | > 100
CCOCc1nc2ccccc2[nH]1 | > 100
c1ccc(-n2c(C[C@@H]3CCCN4CCCC[C@H]34)nc3ccccc32)cc1 | > 100
CCc1nc2ccccc2[nH]1 | > 100
C[C@@]1(O)[C@H](O)[C@@H](CO)O[C@H]1n1cnc2c(=O)[nH]c(N)nc21 [2'-B-METHYL-GUANOSINE] | > 100

system: Respiratory syncytial virus; experiment: Antiviral activity against Respiratory syncytial virus infected in african green monkey Vero 76 cells assessed as reduction in plaque number after 5 days by plaque reduction assay; assay type: functional, organism-based; conditions: human respiratory syncytial virus, 120 h

Compound | EC50 [µM]
FC(F)(F)c1ccc2c(c1)nc(CC1=CCCC1)n2C[C@@H]1CCCN2CCCC[C@H]12 | > 100
CCOCc1nc2ccccc2[nH]1 | > 100
c1ccc(-n2c(C[C@@H]3CCCN4CCCC[C@H]34)nc3ccccc32)cc1 | > 100
CCc1nc2ccccc2[nH]1 | > 100
C[C@@]1(O)[C@H](O)[C@@H](CO)O[C@H]1n1cnc2c(=O)[nH]c(N)nc21 [2'-B-METHYL-GUANOSINE] | > 100

system: Poliovirus 1; experiment: Antiviral activity against Poliovirus type 1 Sabin strain infected in african green monkey Vero 76 cells assessed as reduction in plaque number after 2 days by plaque reduction assay; assay type: functional, organism-based; conditions: Enterovirus C, 48 h

Compound | EC50 [µM]
FC(F)(F)c1ccc2c(c1)nc(CC1=CCCC1)n2C[C@@H]1CCCN2CCCC[C@H]12 | > 100
CCOCc1nc2ccccc2[nH]1 | > 100
c1ccc(-n2c(C[C@@H]3CCCN4CCCC[C@H]34)nc3ccccc32)cc1 | > 100
CCc1nc2ccccc2[nH]1 | > 100
C[C@@]1(O)[C@H](O)[C@@H](CO)O[C@H]1n1cnc2c(=O)[nH]c(N)nc21 [2'-B-METHYL-GUANOSINE] | > 100

system: Reovirus sp.; experiment: Antiviral activity against Reovirus type-1 infected in BHK21 cells assessed as inhibition of virus-induced cytopathogenicity after 3 to 4 days by MTT assay; assay type: functional, organism-based; conditions: BHK-21

Compound | EC50 [µM]
FC(F)(F)c1ccc2c(c1)nc(CC1=CCCC1)n2C[C@@H]1CCCN2CCCC[C@H]12 | > 100
CCOCc1nc2ccccc2[nH]1 | > 100
c1ccc(-n2c(C[C@@H]3CCCN4CCCC[C@H]34)nc3ccccc32)cc1 | > 100
CCc1nc2ccccc2[nH]1 | > 100
C[C@@]1(O)[C@H](O)[C@@H](CO)O[C@H]1n1cnc2c(=O)[nH]c(N)nc21 [2'-B-METHYL-GUANOSINE] | 2.4

system: Vesicular stomatitis virus; experiment: Antiviral activity against Vesicular stomatitis virus infected in african green monkey Vero 76 cells assessed as reduction in plaque number after 2 days by plaque reduction assay; assay type: functional, organism-based; conditions: 48 h

Compound | EC50 [µM]
FC(F)(F)c1ccc2c(c1)nc(CC1=CCCC1)n2C[C@@H]1CCCN2CCCC[C@H]12 | > 100
CCOCc1nc2ccccc2[nH]1 | > 100
c1ccc(-n2c(C[C@@H]3CCCN4CCCC[C@H]34)nc3ccccc32)cc1 | > 100
CCc1nc2ccccc2[nH]1 | > 100
C[C@@]1(O)[C@H](O)[C@@H](CO)O[C@H]1n1cnc2c(=O)[nH]c(N)nc21 [2'-B-METHYL-GUANOSINE] | > 100

system: not listed separately; experiment: Cytotoxicity against mock-infected BHK21 cells after 48 to 96 hrs by MTT assay; assay type: functional; conditions: Mesocricetus auratus, BHK-21
Procedure, shortened: (§1)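 Mock-infected MDBK (6 × 10^5 cells/mL; MEM-E, 10% horse serum, 1 mM pyruvate) or BHK (1 × 10^6 cells/mL; MEM-E, 10% FBS) cells were incubated at 37 °C, 5% CO2 with serial dilutions from 100 µM, 1:5. Viability by MTT after 48–96 h. CC50 from linear regression against untreated controls.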

Compound | CC50 [µM]
FC(F)(F)c1ccc2c(c1)nc(CC1=CCCC1)n2C[C@@H]1CCCN2CCCC[C@H]12 | 30
CCOCc1nc2ccccc2[nH]1 | > 100
c1ccc(-n2c(C[C@@H]3CCCN4CCCC[C@H]34)nc3ccccc32)cc1 | 30
CCc1nc2ccccc2[nH]1 | > 100
C[C@@]1(O)[C@H](O)[C@@H](CO)O[C@H]1n1cnc2c(=O)[nH]c(N)nc21 [2'-B-METHYL-GUANOSINE] | 90

system: Bovine viral diarrhea virus 1; experiment: Antiviral activity against Bovine viral diarrhea virus infected in MDBK cells assessed as inhibition of virus-induced cytopathogenicity after 3 to 4 days by MTT assay; assay type: functional, organism-based; conditions: Bovine viral diarrhea virus isolates and strains

Compound | EC50 [µM]
FC(F)(F)c1ccc2c(c1)nc(CC1=CCCC1)n2C[C@@H]1CCCN2CCCC[C@H]12 | > 100
CCOCc1nc2ccccc2[nH]1 | > 100
c1ccc(-n2c(C[C@@H]3CCCN4CCCC[C@H]34)nc3ccccc32)cc1 | 89
CCc1nc2ccccc2[nH]1 | > 100

system: not listed separately; experiment: Selectivity index, ratio of CC50 for african green monkey Vero 76 cells to EC50 for Coxsackievirus B5; assay type: toxicity, cell-based; conditions: read-out: Ratio CC50/EC50
Procedure, shortened: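 Mock-infected Vero-76 cells were tested in parallel on the same 24-well plates as the plaque assays (seeding 4 × 10^5 cells/mL, D-MEM with FBS), with serial compound dilutions at 37 °C, 5% CO2. Viability was read after 48–96 h by crystal violet staining. CC50 by linear regression; selectivity index = Vero-76 CC50/EC50 for CVB-5 or RSV.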

Compound | selectivity ratio
c1ccc(-n2c(C[C@@H]3CCCN4CCCC[C@H]34)nc3ccccc32)cc1 | > 2.04
C[C@@]1(O)[C@H](O)[C@@H](CO)O[C@H]1n1cnc2c(=O)[nH]c(N)nc21 [2'-B-METHYL-GUANOSINE] | > 5

system: not listed separately; experiment: Cytotoxicity against mock-infected MDBK cells after 48 to 96 hrs by MTT assay; assay type: cell-based, Bos taurus; conditions: cattle; procedure, shortened: as §1

Compound | CC50 [µM]
FC(F)(F)c1ccc2c(c1)nc(CC1=CCCC1)n2C[C@@H]1CCCN2CCCC[C@H]12 | 50
CCOCc1nc2ccccc2[nH]1 | > 100
c1ccc(-n2c(C[C@@H]3CCCN4CCCC[C@H]34)nc3ccccc32)cc1 | > 100
CCc1nc2ccccc2[nH]1 | > 100
C[C@@]1(O)[C@H](O)[C@@H](CO)O[C@H]1n1cnc2c(=O)[nH]c(N)nc21 [2'-B-METHYL-GUANOSINE] | > 100
